The subject of test [1] is MCF7. Kind of test: Cytotoxicity activity against human MCF7 cells expressing p53 mutant by MTT assay. Format: functional, cell-based. The gist of the method: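 Human mammary carcinoma MCF-7 cells carrying a dominant-negative mutant p53 tumour suppressor gene (MCF-7 mup53). Cytotoxicity was read out by MTT assay, and the value reported is the IC50 in nM.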
Test [2] concerns MCF7. In words: Antimitotic activity against human MCF7 cells expressing p53 mutant.

A value given as a limit tells only on which side of the number the result lay.

Turning to `CN[C@@H](C(=O)N[C@H](C(=O)N(C)[C@H](/C=C(\C)C(=O)O)C(C)C)C(C)(C)C)C(C)(C)c1ccccc1`, the values for the IC50 with MCF7 [1] and in the test on MCF7 [2] were 25 nM and 10 nM, respectively.
In the test with MCF7 [1], `CN[C@H](C(=O)N[C@H](C(=O)N(C)[C@H](/C=C(\C)C(=O)N[C@@H](CCCNC(=N)N)C(=O)O)C(C)C)C(C)(C)C)C(C)(C)c1cn(C)c2ccccc12` [CRIAMIDES A] had an IC50 of 1000 nM.
As to `CN[C@H](C(=O)N[C@H](C(=O)N(C)[C@H](/C=C(\C)C(=O)O)C(C)C)C(C)C)C(C)(C)c1c[nH]c2ccccc12` [HEMIASTERLINS B], the IC50 in the test with MCF7 [1] is 7 nM; with MCF7 [2] it was 200 nM.
Consider `CN[C@@H](Cc1ccccc1)C(=O)N[C@H](C(=O)N(C)[C@H](/C=C(\C)C(=O)O)C(C)C)C(C)(C)C`, for which the values for the IC50 in the test with MCF7 [1] and with MCF7 [2] were 4000 nM and 5000 nM, respectively.
With `C/C(=C\[C@H](C(C)C)N(C)C(=O)[C@@H](NC(=O)[C@@H](N)C(C)(C)c1cn(C)c2ccccc12)C(C)(C)C)C(=O)O`, the IC50 in the test on MCF7 [1] came to 50 nM; in the test on MCF7 [2], 30 nM.
Regarding `C/C(=C\[C@H](C(C)C)N(C)C(=O)[C@@H](NC(=O)[C@H](C(C)(C)c1cn(C)c2ccccc12)[N+](C)(C)C)C(C)(C)C)C(=O)O`, the IC50 in the test on MCF7 [1] and in the test on MCF7 [2] was more than 1000 nM in each case.
Take `CN[C@H](C(=O)N[C@H](C(=O)N(C)[C@H](/C=C(\C)C(=O)O)C(C)C)C(C)(C)C)C(C)(C)c1c[nH]c2ccccc12` [HEMIASTERLINS A]: the IC50 with MCF7 [1] and with MCF7 [2] was 2 nM throughout.
Regarding `CN[C@H](C(=O)N[C@H](C(=O)N(C)[C@H](/C=C(\C)C(=O)O)C(C)C)C(C)(C)C)C(C)(C)c1cn(C)c2ccccc12` [HEMIASTERLIN], the IC50 with MCF7 [1] and in the test on MCF7 [2] was 0.3 nM in each case.
On to `CN[C@H](C(=O)N[C@H](C(=O)N[C@H](/C=C(\C)C(=O)O)C(C)C)C(C)(C)C)C(C)(C)c1cn(C)c2ccccc12`, for which the 50% inhibitory concentration (IC50) in the test on MCF7 [1] is 0.25 nM; in the test with MCF7 [2] it was 0.15 nM.
For `CN[C@H](C(=O)N[C@H](C(=O)N(C)[C@@H](C)/C=C(\C)C(=O)O)C(C)(C)C)C(C)(C)c1cn(C)c2ccccc12`, the IC50 in the test on MCF7 [1] and with MCF7 [2] was 4 nM throughout.
For `C/C(=C\[C@H](C(C)C)N(C)C(=O)[C@@H](NC(=O)C(C)(C)C)C(C)(C)C)C(=O)O`, the IC50 in the test with MCF7 [1] and in the test on MCF7 [2] was more than 10000 nM in each case.
Turning to `CN[C@H](C(=O)N[C@H](C(=O)N[C@H](/C=C(\C)C(=O)O)C(C)C)C(C)(C)C)C(C)(C)C`, the values for the IC50 with MCF7 [1] and in the test with MCF7 [2] were 1600 nM and more than 10000 nM, respectively.
With `CN[C@@H](Cc1cn(C)c2ccccc12)C(=O)N[C@H](C(=O)N(C)C/C=C(\C)C(=O)O)C(C)(C)C`, the IC50 in the test with MCF7 [1] and in the test on MCF7 [2] was more than 10000 nM throughout.
Take `CN[C@H](C(=O)N[C@H](C(=O)N(C)[C@H](/C=C(\C)C(=O)O)C(C)C)C(C)C)C(C)(C)c1cn(C)c2ccccc12`: the IC50 with MCF7 [1] was 0.8 nM; in the test with MCF7 [2] it was 0.5 nM.
For the molecule `CN[C@H](C(=O)N[C@H](C(=O)N(C)C/C=C(\C)C(=O)O)C(C)(C)C)C(C)(C)c1cn(C)c2ccccc12`, the IC50 with MCF7 [1] and in the test with MCF7 [2] was more than 10000 nM throughout.
As to `CN[C@H](C(=O)N[C@H](C(=O)N(C)[C@H](C)/C=C(\C)C(=O)O)C(C)(C)C)C(C)(C)c1cn(C)c2ccccc12`, the half-inhibitory concentration (IC50) came to 40 nM in the test with MCF7 [1] and 200 nM with MCF7 [2].
For `CN[C@H](C(=O)N[C@H](C(=O)N(C)[C@@H](/C=C(\C)C(=O)O)C(C)C)C(C)(C)C)C(C)(C)c1cn(C)c2ccccc12` the same measures were 30 nM and 10 nM.
Turning to `CN[C@H](C(=O)N[C@H](C(=O)N(C)[C@H](/C=C(\C)C(=O)OC)C(C)C)C(C)(C)C)C(C)(C)c1cn(C)c2ccccc12` [HEMIASTERLIN METHYL ESTER], the IC50 with MCF7 [1] and in the test on MCF7 [2] was 0.5 nM in each case.
For `CN[C@H](C(=O)N[C@H](C(=O)N[C@H](/C=C(\C)C(=O)O)C(C)C)C(C)(C)C)C(C)(C)c1ccccc1`, the 50% inhibitory concentration (IC50) in the test on MCF7 [1] is 15 nM; in the test on MCF7 [2], 20 nM.
As to `CN[C@H](C(=O)N[C@H](C(=O)N(C)[C@H](/C=C(\C)C(=O)OC)C(C)C)C(C)(C)C)C(C)(C)c1ccccc1`, the figures for the half-inhibitory concentration (IC50) in the test on MCF7 [1] and with MCF7 [2] were 3 nM and 2 nM, respectively.
With `CC[C@H](NC(=O)[C@@H](NC)C(C)(C)c1cn(C)c2ccccc12)C(=O)N(C)[C@H](/C=C(\C)C(=O)O)C(C)C`, the IC50 in the test on MCF7 [1] was 0.8 nM; in the test on MCF7 [2], 0.5 nM.
For `CN[C@H](C(=O)N[C@H](C(=O)N(C)CCCC(=O)O)C(C)(C)C)C(C)(C)c1cn(C)c2ccccc12` the same measures were more than 1000 nM and more than 1000 nM.
As to `CCOC(=O)/C(C)=C/[C@H](C(C)C)N(C)C(=O)[C@@H](NC(=O)[C@@H](NC)C(C)(C)c1ccccc1)C(C)(C)C`, the figures for the IC50 in the test with MCF7 [1] and with MCF7 [2] were 7 nM and 1 nM, respectively.
Take `C/C(=C\[C@H](C(C)C)N(C)C(=O)[C@@H](NC(=O)[C@@H](N)Cc1c[nH]c2ccccc12)C(C)(C)C)C(=O)O`: the values for the IC50 in the test on MCF7 [1] and with MCF7 [2] were 40 nM and 20 nM, respectively.
Consider `CN[C@H](C(=O)N[C@H](C(=O)N(C)[C@H](/C=C(\C)C(=O)O)C(C)C)C(C)(C)C)C(C)(C)C`, for which the concentration for half-maximal inhibition (IC50) in the test with MCF7 [1] and in the test with MCF7 [2] was 6 nM in each case.
`CN[C@H](C(=O)N[C@H](C(=O)N(C)[C@H](/C=C(\C)C(=O)O)C(C)C)C(C)(C)C)C(C)C`: the IC50 in the test with MCF7 [1] came out at 150 nM; with MCF7 [2], 120 nM.
Consider `CN[C@@H](Cc1cn(C)c2ccccc12)C(=O)N[C@H](C(=O)N(C)[C@H](/C=C(\C)C(=O)O)C(C)C)C(C)(C)C`, for which the IC50 was 60 nM in the test on MCF7 [1] and 300 nM in the test with MCF7 [2].
For `CC(=O)N(C)[C@H](C(=O)N[C@H](C(=O)N(C)[C@H](/C=C(\C)C(=O)O)C(C)C)C(C)(C)C)C(C)(C)c1cn(C)c2ccccc12` the same measures were 300 nM and 300 nM.
For the molecule `CN[C@@H](Cc1cn(C)c2ccccc12)C(=O)N[C@H](C(=O)N(C)C(C)/C=C(\C)C(=O)O)C(C)(C)C` (stereo not given in full), the figures for the IC50 in the test with MCF7 [1] and in the test with MCF7 [2] were 2500 nM and 1100 nM, respectively.
In the case of `CN[C@H](C(=O)N[C@H](C(=O)N(C)[C@H](/C=C(\C)C(=O)O)C(C)C)C(C)(C)C)C(C)(C)c1ccccc1` [TALTOBULIN], the half-maximal inhibitory concentration (IC50) worked out at 0.08 nM in the test with MCF7 [1] and 0.09 nM in the test on MCF7 [2].
Consider `CN[C@H](C(=O)N[C@H](C(=O)N(C)[C@H](CC(C)C(=O)O)C(C)C)C(C)(C)C)C(C)(C)c1cn(C)c2ccccc12` (stereo not given in full), for which the IC50 in the test on MCF7 [2] was 2.5 nM.

These data come from ChEMBL document CHEMBL1158900, “Synthesis and antimitotic/cytotoxic activity of hemiasterlin analogues” (J Nat Prod, 2003).
